Measurements published in ChEMBL document CHEMBL1137992, “Long hydrocarbon chain keto diols and diacids that favorably alter lipid disorders in vivo” (J Med Chem, 2004).

Key:
Rattus norvegicus [1] = assay: Percentage change of triglycerides in obese female Zucker rats after 2 weeks of pre-treatment at a dose of 100 mg/kg/day; format: functional
Procedure, shortened: (§1)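 Female Zucker fatty rats [Crl:(Zuc)-faBR], 10–12 weeks old (400–500 g), acclimated 7 days and fed rodent chow. Dosed once daily by oral gavage in 20% EtOH/80% PEG-200 (v/v), at 0.25% of body weight, for 2 weeks. Blood taken after a 6-h fast: orbital plexus before dosing and at day 7, cardiac puncture at day 14. Serum lipoprotein cholesterol measured by Superose 6 gel filtration with on-line cholesterol detection. Values are % change from pretreatment, mean ± SEM.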

Rattus norvegicus [2] = assay: Percentage change of HDL cholesterol levels in obese female Zucker rats after 2 weeks of pre-treatment at a dose of 100 mg/kg/day; format: functional
Procedure, shortened: (§2)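 Obese female Zucker fatty rats were gavaged once daily with 30 or 100 mg/kg/day in 20% EtOH/80% PEG-200 for 2 weeks. Sera were collected after a 6 h fast, before dosing, at 1 week (orbital plexus) and at 2 weeks (cardiac puncture). HDL-C was total cholesterol multiplied by HDL area fraction from gel-filtration lipoprotein profiles. Reported as % change from pretreatment ± SEM.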

Rattus norvegicus [3] = assay: Percentage change of non-HDL cholesterol levels in obese female Zucker rats after 2 weeks of pre-treatment at a dose of 100 mg/kg/day; format: functional; procedure, shortened: as §1
Rattus norvegicus [4] = assay: Percentage change of non-HDL cholesterol levels in obese female Zucker rats after 1 week of pre-treatment at a dose of 100 mg/kg/day; format: functional; procedure, shortened: as §1
Rattus norvegicus [5] = assay: Percentage change of HDL cholesterol levels in obese female Zucker rats after 1 week of pre-treatment at a dose of 100 mg/kg/day; format: functional; procedure, shortened: as §2
[6] = Concentration required for inhibition of lipid synthesis in primary cultures of rat hepatocytes at 300 uM; not active; format: functional; settings: Hepatocyte
Procedure, shortened: (§3)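 Primary hepatocytes from male Sprague-Dawley rats (Seglen isolation), plated at 1.5×10^5 cells/cm² on collagen in serum-containing DMEM, switched to serum-free medium after 4 h, grown overnight to monolayers. Cells incubated 4 h with 0.25 μCi [1-14C]acetate/well (1 Ci/mol final) plus 0, 1, 3, 10, 30, 100 or 300 μM compound. Lipids extracted into scintillant and counted; IC50 taken from lipid synthesis rates.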

Rattus norvegicus [7] = assay: Percentage change of triglycerides in obese female Zucker rats after 1 week of pre-treatment at a dose of 100 mg/kg/day; format: functional; procedure, shortened: as §1
Rattus norvegicus [8] = assay: Percentage change of non-HDL cholesterol levels in obese female Zucker rats after 2 weeks of pre-treatment at a dose of 30 mg/kg/day; format: functional; procedure, shortened: as §1
Rattus norvegicus [9] = assay: Percentage change of HDL cholesterol levels in obese female Zucker rats after 1 week of pre-treatment at a dose of 30 mg/kg/day; format: functional; procedure, shortened: as §2
[10] = Concentration required for inhibition of lipid synthesis in primary cultures of rat hepatocytes; value ranges from 100-300 uM; format: functional, cell-based; settings: Hepatocyte; procedure, shortened: as §3
Rattus norvegicus [11] = assay: Percentage change of triglycerides in obese female Zucker rats after 2 weeks of pre-treatment at a dose of 30 mg/kg/day; format: functional; procedure, shortened: as §1
Rattus norvegicus [12] = assay: Percentage change of triglycerides in obese female Zucker rats after 1 week of pre-treatment at a dose of 30 mg/kg/day; format: functional; procedure, shortened: as §1
Rattus norvegicus [13] = assay: Percentage change of non-HDL cholesterol levels in obese female Zucker rats after 1 week of pre-treatment at a dose of 30 mg/kg/day; format: functional; procedure, shortened: as §1
Rattus norvegicus [14] = assay: Percentage change of HDL cholesterol levels in obese female Zucker rats after 2 weeks of pre-treatment at a dose of 30 mg/kg/day; format: functional; procedure, shortened: as §2
[15] = Concentration required for inhibition of lipid synthesis in primary cultures of rat hepatocytes; value ranges from 3-10 uM; format: functional, cell-based; settings: Hepatocyte; procedure, shortened: as §3
[16] = Concentration required for inhibition of lipid synthesis in primary cultures of rat hepatocytes; format: functional, cell-based; settings: Hepatocyte; procedure, shortened: as §3
Rattus norvegicus [17] = assay: Percentage change of HDL cholesterol levels in obese female Zucker rats after 2 weeks of pre-treatment at a dose of 59 mg/kg/day; format: functional
Rattus norvegicus [18] = assay: Percentage change of non-HDL cholesterol levels in obese female Zucker rats after 1 week of pre-treatment at a dose of 59 mg/kg/day; format: functional; procedure, shortened: as §1
Rattus norvegicus [19] = assay: Percentage change of triglycerides in obese female Zucker rats after 1 week of pre-treatment at a dose of 59 mg/kg/day; format: functional; procedure, shortened: as §1
Rattus norvegicus [20] = assay: Percentage change of non-HDL cholesterol levels in obese female Zucker rats after 2 weeks of pre-treatment at a dose of 59 mg/kg/day; format: functional; procedure, shortened: as §1
Rattus norvegicus [21] = assay: Percentage change of triglycerides in obese female Zucker rats after 2 weeks of pre-treatment at a dose of 59 mg/kg/day; format: functional; procedure, shortened: as §1
Rattus norvegicus [22] = assay: Percentage change of HDL cholesterol levels in obese female Zucker rats after 1 week of pre-treatment at a dose of […]; format: functional
Rattus norvegicus [23] = assay: Percentage change of non-HDL cholesterol levels in obese female Zucker rats after 1 week of treatment at a dose of 100 mg/kg/day; format: functional; settings: in the assay text read “30 mg/kg/day” for “100 mg/kg/day”; procedure, shortened: as §1

| SMILES | Change (Rattus norvegicus [1]) [%] | Change (Rattus norvegicus [2]) [%] | Change (Rattus norvegicus [3]) [%] | Change (Rattus norvegicus [4]) [%] | Change (Rattus norvegicus [5]) [%] | Change (Rattus norvegicus [7]) [%] | IC50 [16] [µM] | further results |
| --- | --- | --- | --- | --- | --- | --- | --- | --- |
| CC(C)Cc1ccc(C(C)(CO)CCCCC(=O)CCCCC(C)(CO)c2ccc(CC(C)C)cc2)cc1 (stereo unspecified) | -15 | 6 | 34 | 27 | -5 | -10 | – | inhibition at 300 µM [6]: < 50% |
| CC(CO)(CCCCC(=O)CCCCC(C)(CO)c1ccccc1)c1ccccc1 (stereo unspecified) | – | – | – | – | – | – | – | Change (Rattus norvegicus [8]): 31%; Change (Rattus norvegicus [9]): 0%; IC50 [10]: < 300 µM; Change (Rattus norvegicus [11]): 21%; Change (Rattus norvegicus [12]): -25%; Change (Rattus norvegicus [13]): -30%; Change (Rattus norvegicus [14]): -27% |
| CC(C)(CO)CCCCC(=O)CCCC(C)(C)CO | -12 | 48 | 4 | -26 | 47 | -40 | – | IC50 [15]: < 10 µM |
| CC(C)(CO)CCCCC(=O)CCCCC(C)(CO)c1ccccc1 (stereo unspecified) | – | – | – | – | – | – | 1 | Change (Rattus norvegicus [8]): -8%; Change (Rattus norvegicus [9]): -18%; Change (Rattus norvegicus [11]): -8%; Change (Rattus norvegicus [12]): 18%; Change (Rattus norvegicus [13]): 17%; Change (Rattus norvegicus [14]): -5% |
| Cc1ccc(C(C)(CCCCC(=O)CCCCC(C)(C(=O)O)c2ccc(C)cc2)C(=O)O)cc1 (stereo unspecified) | – | – | – | – | – | – | – | Change (Rattus norvegicus [8]): 47%; Change (Rattus norvegicus [9]): 0%; IC50 [10]: < 300 µM; Change (Rattus norvegicus [11]): 12%; Change (Rattus norvegicus [12]): -11%; Change (Rattus norvegicus [13]): 0%; Change (Rattus norvegicus [14]): 10% |
| CC(C)(CO)Cc1cccc(C(=O)c2cccc(CC(C)(C)CO)c2)c1 | -8 | -11 | -5 | -14 | 1 | -29 | 52 | – |
| CC(C)(CCCCCCCC(=O)CCCCCCCC(C)(C)C(=O)O)C(=O)O | -63 | 86 | -45 | -81 | 44 | -85 | 5 | – |
| CC(CCCC(=O)CCCC(C)(C(=O)O)c1ccccc1)(C(=O)O)c1ccccc1 (stereo unspecified) | 27 | 12 | 65 | 36 | -4 | 10 | – | inhibition at 300 µM [6]: < 50% |
| CC(C)(CCCCCC(=O)CCCCC(C)(C)C(=O)O)C(=O)O | -62 | 72 | -51 | -30 | 240 | -65 | 3 | – |
| CC(C)(CCCCC(=O)CCCC(C)(C)C(=O)O)C(=O)O | – | – | – | – | – | – | 8 | Change (Rattus norvegicus [8]): 93%; Change (Rattus norvegicus [9]): 7%; Change (Rattus norvegicus [11]): 23%; Change (Rattus norvegicus [12]): -2%; Change (Rattus norvegicus [13]): -17%; Change (Rattus norvegicus [14]): 4% |
| CC(C)(CCCCCCC(=O)CCCCCCC(C)(C)C(=O)O)C(=O)O | – | – | – | – | – | – | 9 | – |
| CC(CO)(CCCCCC(=O)CCCCCC(C)(CO)c1ccccc1)c1ccccc1 (stereo unspecified) | 1 | 10 | 9 | 29 | 2 | 24 | 93 | – |
| CC(C)(CO)CCCC(=O)CCCC(C)(C)CO | 10 | 2 | 28 | -22 | 24 | -31 | 27 | – |
| CC(C)(CO)CCCCCC(=O)CCCCCC(C)(C)CO | -92 | – | -88 | -91 | 77 | -92 | 3 | – |
| CC(C)(Cc1cccc(C(=O)c2cccc(CC(C)(C)C(=O)O)c2)c1)C(=O)O | – | – | – | – | – | – | – | Change (Rattus norvegicus [17]): 7%; Change (Rattus norvegicus [18]): -43%; Change (Rattus norvegicus [19]): -24%; Change (Rattus norvegicus [20]): 34%; Change (Rattus norvegicus [21]): 7%; Change (Rattus norvegicus [22]): 2% |
| CC(C)(CO)CCCCCCC(=O)CCCCCCC(C)(C)CO | – | – | – | – | – | – | 2 | Change (Rattus norvegicus [23]): -50% |
| CC(C)(CO)CCCCCC(=O)CCCCC(C)(C)CO | -87 | 78 | -78 | -70 | 78 | -85 | 2 | – |
| Cc1ccc(C(C)(CO)CCCCC(=O)CCCCC(C)(CO)c2ccc(C)cc2)cc1 (stereo unspecified) | – | – | – | – | – | – | – | Change (Rattus norvegicus [8]): 46%; Change (Rattus norvegicus [9]): -3%; IC50 [10]: < 300 µM; Change (Rattus norvegicus [11]): 0%; Change (Rattus norvegicus [12]): 15%; Change (Rattus norvegicus [13]): 61%; Change (Rattus norvegicus [14]): -2% |
| CC(CCCCC(=O)CCCCC(C)(C(=O)O)c1ccccc1)(C(=O)O)c1ccccc1 (stereo unspecified) | -8 | 45 | 79 | 36 | 43 | -36 | – | inhibition at 300 µM [6]: < 50% |
| CC(C)Cc1ccc(C(C)(CCCCC(=O)CCCCC(C)(C(=O)O)c2ccc(CC(C)C)cc2)C(=O)O)cc1 (stereo unspecified) | -66 | 62 | -44 | -40 | 11 | -63 | – | IC50 [10]: < 300 µM |
| CC(CO)(CCCC(=O)CCCC(C)(CO)c1ccccc1)c1ccccc1 (stereo unspecified) | -17 | -11 | -32 | -18 | -14 | -20 | – | IC50 [10]: < 300 µM |
| CC(C)OC(=O)C(C)(C)Oc1ccc(C(=O)c2ccc(Cl)cc2)cc1 [FENOFIBRATE] | -8 | -14 | 11.6 | 19.8 | -41 | 6 | – | – |
| CCCCCCCCCCCCCCSCC(=O)O [TETRADECYLTHIOACETIC ACID] | – | – | – | – | – | – | 43 | – |
